CAL PDZ FP-1 – untagged CAL PDZ binding inhibitors, primary screen, biochemical, fluorescence polarization, HTS | Golgi-associated PDZ and coiled-coil motif-containing protein (Homo sapiens), Q9HD26 | purified CAL PDZ, TMR-peptide fluorescence polarization, 1 h | inhibition, % at 24.9 µM | hit rate 0.92% among 300,000 | AID 602252, 2012;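 active = mean inhibition of at least 30% with at least half of replicates also reaching 30%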;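 also: 0% = DMSO neutral control and 100% = excess unlabeled competitor peptide PRC23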
GRK2 aptamer HTS – compounds blocking aptamer binding on GRK2 – biochemical, human GRK2, bead flow cytometry, HTS, primary screen. Beta-adrenergic receptor kinase 1 (Homo sapiens), P25098. FAM-aptamer displacement from GRK2. inhibition of aptamer binding, % at 10 µM. hit rate 0.59% among 330,000. AID 488847, 2010;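 active = inhibition of aptamer binding above 40%, roughly 3 SD of noise, on plates passing a quality check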;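 also: median bead fluorescence of bound FAM aptamer so fluorescent compounds give negative values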
Tn6 DDE FP – inhibitors of Tn6 peptide binding to fibrin DD(E), primary screen, biochemical, fluorescence polarization, human fibrin, Tn6 probe. Fibrinogen beta chain (Homo sapiens), P02675. Fibrin DD(E) TRITC-Tn6 fluorescence polarization displacement. inhibition, % at 8.3 µM. hit rate 0.21% among 370,000;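 active = inhibition above a per-campaign cutoff: mean of compounds within control limits plus 3 SD, cut at about 15% in these data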;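 also: 0% = median of all compound wells on the plate and 100% = blocking peptide control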
Target sequence (P02675 whole entry, looked up): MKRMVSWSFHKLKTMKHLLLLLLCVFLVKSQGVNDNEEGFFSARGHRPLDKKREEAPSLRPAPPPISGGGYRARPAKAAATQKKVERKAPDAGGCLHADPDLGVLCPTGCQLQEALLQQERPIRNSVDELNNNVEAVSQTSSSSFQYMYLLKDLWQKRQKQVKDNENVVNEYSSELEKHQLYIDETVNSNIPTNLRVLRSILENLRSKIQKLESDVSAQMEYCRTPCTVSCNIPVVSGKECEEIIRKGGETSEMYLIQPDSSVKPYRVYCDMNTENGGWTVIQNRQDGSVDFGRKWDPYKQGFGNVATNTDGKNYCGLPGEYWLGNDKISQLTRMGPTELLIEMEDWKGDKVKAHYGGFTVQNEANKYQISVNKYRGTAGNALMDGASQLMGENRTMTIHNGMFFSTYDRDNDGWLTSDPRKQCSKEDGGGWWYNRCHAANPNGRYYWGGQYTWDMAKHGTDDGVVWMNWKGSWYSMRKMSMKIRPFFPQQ
ARNT TACC3 PPI – disruptors of ARNT/TACC3 protein interaction, primary screen, biochemical, AlphaScreen, single concentration; hit rate 0.66% among 390,000; Transforming acidic coiled-coil-containing protein 3 (Homo sapiens), Q9Y6A5; inhibition, % at 9.99 µM; AlphaScreen His-ARNT PAS-B/GST-TACC3 binding, luminescence; TACC3 fragment carries E629A point mutation;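 active = mean inhibition of replicates at least 50% and at least half of replicates each reaching 50%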;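 also: 0% = complete ARNT plus TACC3 wells and 100% = ARNT alone without TACC3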
Tn7 DDE FP – inhibitors of Tn7 peptide binding to fibrin DD(E), primary screen, biochemical, fluorescence polarization, human fibrin, Tn7 probe | Fibrinogen beta chain (Homo sapiens), P02675 | FP displacement of FITC-Tn7 peptide from fibrin DD(E); 0% = median of compound wells per plate | inhibition, % at 8.3 µM | hit rate 0.13% among 370,000;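 active = inhibition above the mean of compounds falling within the control limits plus 3 SD of them, cut at about 14% in these data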;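 also: 0% = plate median of compound wells and 100% = 10 µM Aha-Tn7 peptide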
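system = human fibrin DD(E) protein | quantity = DD(E) 2 µM final | medium = Tris/NaCl/CaCl2 buffer, pH 7.8 | also added = labelled Tn7 tracer, 0.1 µM | compound dosing = single point at 8.3 µM | timing = compound with protein 10 min, then 3 h after probe, room temperature | signal = FP measurement | benchmarks = Aha-Tn7 high control | repeats = one replicate per compound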
CAL PDZ FP-2 – CAL PDZ peptide-binding inhibitors, primary screen, biochemical, fluorescence polarization, Cer-tagged CAL PDZ, HTS | inhibition, % at 20 µM | Golgi-associated PDZ and coiled-coil motif-containing protein (Homo sapiens), Q9HD26 | purified CAL PDZ, TMR-peptide fluorescence polarization, 1 h | AID 504414, 2011 | hit rate 0.02% among 330,000;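 active = highest replicate inhibition of at least 40%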;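 also: plate controls were DMSO neutral control wells for no effect and unlabeled competitor peptide control wells for full effect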
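Control set: unlabelled peptide and DMSO controls / Material: purified CerCALP PDZ construct / Timing: 1 h incubation at room temperature before polarization reading / Doses: 20 µM, one dose / Detection: fluorescence polarization (mP)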
* = called active by the depositor; . = not tested or not shown; + = active, no number. The list is not random: actives were taken first. Their share in the collection is about 1.8%.

SMILES | CAL PDZ FP-1 | GRK2 aptamer HTS | Tn6 DDE FP | ARNT TACC3 PPI | Tn7 DDE FP | CAL PDZ FP-2
CCOCCCn1c(=N)c(C(=O)NCc2ccc3c(c2)OCO3)cc2c(=O)n3ccccc3nc21 | . | . | 3 | . | -2 | .
Cc1cc(C(=O)NP(=O)(N2CCOCC2)N2CCOCC2)c(C)n1-c1ccc(N(C)C)cc1 | 88* | 4 | 3 | 15 | -3 | -1
Oc1[nH]c2ccc(Br)cc2c1N=NC(=S)N1CCOCC1 | -5 | 3 | 1 | 66* | 0 | -1
COc1ccc(C2c3ccc(O)cc3Oc3ncn4nc(-c5ccccn5)nc4c32)cc1OC (stereo not given) | -7 | 1 | 5 | 59* | -8 | -3
O=Nc1c(O)[nH]c2ccc(Cl)c(Cl)c12 | -4 | . | 0 | 59* | 4 | -2
COc1cccc(NC(=S)Nc2cc(C)cc(C)n2)c1 | 0 | 0 | -3 | 1 | -5 | 0
COCC(=O)NC[C@@H]1[C@H](c2ccc(-c3ccccc3)cc2)[C@H](CO)N1C(C)=O | . | . | . | -5 | . | .
CCOc1ccc2c(c1)C(C)=CC(C)(C)N2C(=O)Nc1ccccc1 | -3 | 3 | . | 48* | . | 1
CC(=O)C1CCCN(C(=O)c2ccc3oc(CCc4ccccc4)nc3c2)C1 (stereo not given) | 47* | 1 | 2 | -1 | -2 | 0
O=C(Cc1ccccn1)NCC[C@@H]1CC[C@@H](NC(=O)CN2CCOCC2)[C@H](CO)O1 | . | . | . | 5 | . | .
CCCNC(=O)N(C)C[C@H]1Oc2cc(Br)ccc2S(=O)(=O)N([C@H](C)CO)C[C@H]1C | . | . | . | -14 | . | .
CCOc1ccccc1NC(=O)C1CCCN1S(=O)(=O)c1ccccc1C(F)(F)F (stereo not given) | 42* | 0 | -2 | 0 | 6 | 0
CCOc1ccc(CCNC(=O)C(C)N2C(=O)CC(C)(C)Sc3ccccc32)cc1 (stereo not given) | 0 | 0 | 1 | 15 | 1 | -1
CSc1ccccc1C(=O)OCC(=O)Nc1c(C)n(C)n(-c2ccccc2)c1=O | . | . | -5 | . | 6 | .
CCCCC(=O)N1C/C=C\[C@H](c2ccc(OC)cc2)N(Cc2ccc(F)cc2)C(=O)[C@@H]1C | -1 | 4 | 9 | 8.3* | 2 | 1
CCOC(=O)[C@]12CCCC=C1N(Cc1cccc3ccccc13)C(=O)[C@H](CC(=O)NCCc1ccccc1OC)C2 | . | . | -13 | . | 8 | .
CC1CCN(CCCn2c(=S)[nH]c3c(sc4ccccc43)c2=O)CC1 | 50* | 3 | 0 | 1 | -3 | 12
Cc1ccc(/C=N/n2c(-c3ccccn3)n[nH]c2=S)o1 | -4 | 1 | 3 | 91* | 0 | 1
O=[N+]([O-])c1nccn1CC(O)CCN1CCOCC1 (stereo not given) | . | . | 0 | . | 2 | .
O=C(CC(c1ccccc1)C1CCCCC1=O)c1ccccc1 (stereo not given) | 32* | . | -3 | -6 | -7 | 0
COC(=O)c1ccc(NC(=O)C2CC3CCC2C3)cc1 (stereo not given) | 32* | 0 | 2 | -3 | -5 | -3
FC(F)(F)c1cccc(NC(=S)NNC(=S)Nc2cccc(C(F)(F)F)c2)c1 | . | 0 | . | . | . | .
Cc1ccc(-c2csc3ncnc(SCC(=O)NCC4CCCO4)c23)cc1 (stereo not given) | 33* | 0 | -2 | . | -7 | -1
CN(C)C(=O)C[C@@H]1C[C@H]2c3cc(NS(=O)(=O)c4ccc(F)cc4)ccc3O[C@H]2[C@@H](CO)O1 | . | . | . | -10 | . | .
CCN(C(=O)CN1C(=O)S/C(=C\c2ccccc2OC)C1=O)C1CCS(=O)(=O)C1 (stereo not given) | -2 | 5 | -10 | -2 | -4 | -4
SMILES | CAL PDZ FP-1 | GRK2 aptamer HTS | Tn6 DDE FP | ARNT TACC3 PPI | Tn7 DDE FP | CAL PDZ FP-2
COc1ccc(C(=O)c2no[n+]([O-])c2C(=O)c2ccc(OC)cc2)cc1 | -3 | 0 | 4 | . | 0 | 1
O=C(C[C@H]1CC[C@@H]2[C@H](COC[C@@H](O)CN2Cc2ccccc2)O1)NCCCN1CCOCC1 | . | . | . | -15 | . | .
CCCCOc1ccccc1N1CCN(CCCN2C(=O)C3CCCN3C2=O)CC1 (stereo not given) | 32* | 1 | 3 | -6 | 5 | .
CCS(=O)(=O)C1=NN2C(=N)/C(=C\c3ccc(OS(=O)(=O)c4ccccc4)c(OC)c3)C(=O)N=C2S1 | . | 41* | . | . | . | .
Cc1ccccc1C(=O)c1cccn1CC(=O)NCCC1=CCCCC1 | 56* | 0 | -2 | -3 | -2 | 0
O=C(Cc1cccs1)Nc1nnc(SCc2cccc3ccccc23)s1 | -3 | 3 | -6 | -24 | 3 | 0
COCc1cn(CC[C@H]2CC[C@@H](NC(=O)c3ccccc3)[C@@H](CO)O2)nn1 | . | . | . | -15 | . | .
O=C(NN=Cc1ccccc1O)C(O)c1ccccc1 (stereo not given) | -2 | . | -9 | 43* | -5 | -2
Cc1noc(C)c1NC(=O)N(C)C[C@H]1Oc2ccc(NS(C)(=O)=O)cc2C(=O)N([C@H](C)CO)C[C@@H]1C | . | . | . | -2 | . | .
CCOC(=O)c1cnn(-c2ccc([N+](=O)[O-])cc2)c1N | 60* | 0 | -2 | -11 | -11 | 0
CC(C)N(CCc1ccncc1)C(=S)Nc1cccc(Cl)c1 | -2 | 3 | 7 | -3 | 0 | -2
CCOc1ccc(NC(=O)CCN2CCN(S(=O)(=O)c3ccc(F)cc3)CC2)cc1 | 74* | 2 | 1 | -2 | 1 | 0
CC(C)c1ccc(C2OCC(C)([N+](=O)[O-])CO2)cc1 (stereo not given) | 91* | . | -1 | -2 | 5 | 20
O=C(CSc1ncccn1)Nc1ccc(Cl)c(S(=O)(=O)N2CCOCC2)c1 | -12 | 0 | 0 | 4 | -6 | 0

Source: PubChem (several laboratories)
